High-throughput results: PubChem, several laboratories
Shown are actives, neighbours in structure and some others; about 1.5% of the full set was active somewhere.
APJ ag: activates the human apelin receptor APJ; activation, % at 20 µM; CHO-K1 APJ PathHunter beta-arrestin, luminescence; 0% DMSO wells, 100% apelin; P35414; 0.11% of 330,000 active;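 active = activation more than six SD over the plate average, tested at 20 µM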;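 note: 0% = DMSO alone and 100% = apelin-13 at 10 nM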
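Material: engineered CHO-K1 APJ arrestin reporter cells; amount: 1000 CHO-K1 reporter cells seeded per well; incubation: compound stimulation 90 min at 25 °C, detection 60 min; signal: luminescent beta-gal fragment complementation, chemiluminescent substrate; read-out basis: APJ agonist activity; controls: DMSO-only wells as negative, 10 nM Apelin-13 as positive control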
CCR6 antagonist: CCR6 (human) receptor antagonism | P51684 | CHO-K1 CCR6 PathHunter beta-arrestin, luminescence, CCL20-stimulated | inhibition, % at 20 µM | 0.49% of 340,000 active;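 active = compounds whose inhibition of the agonist-driven luminescence signal at 20 µM reaches about 50%, limit read from the data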;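 note: cells stimulated with CCL20 at 14 nM final; plate controls were DMSO with CCL20 for no effect and DMSO without agonist for full effect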
Target sequence (P51684 whole entry, looked up): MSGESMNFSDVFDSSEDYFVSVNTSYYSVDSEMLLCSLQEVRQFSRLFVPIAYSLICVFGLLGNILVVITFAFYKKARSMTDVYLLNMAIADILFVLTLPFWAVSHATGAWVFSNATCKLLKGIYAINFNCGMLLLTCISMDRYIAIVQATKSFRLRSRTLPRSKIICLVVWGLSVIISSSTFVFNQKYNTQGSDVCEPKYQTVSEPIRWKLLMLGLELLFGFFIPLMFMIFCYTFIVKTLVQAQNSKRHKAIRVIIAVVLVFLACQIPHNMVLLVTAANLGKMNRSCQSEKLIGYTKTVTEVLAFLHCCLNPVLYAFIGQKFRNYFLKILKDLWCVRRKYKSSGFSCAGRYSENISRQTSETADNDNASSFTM
m5-HT2A agonist: agonists of mouse serotonin 5-HT2A receptor (HTR2A) | CHO-K1 mHTR2A beta-arrestin complementation, luminescence; percent of 30 µM serotonin response | AID 624169 | P35363 | activation, % at 7.6 µM | 0.66% of 360,000 active;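 active = activation above a run cutoff, the mean activation of all tested compounds plus 3 SD, cut at about 14% in these data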;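 note: 0% = plate median of compound wells and 100% = 30 µM serotonin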
APJ antagonist: blocks the human apelin receptor APJ; CHO-K1 APJ beta-arrestin complementation, luminescence; P35414; 0.32% of 330,000 active; inhibition, % at 20 µM;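 active = inhibition above about 40% at 20 µM, limit read from the data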;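 note: cells challenged with 10 nM apelin-13 agonist together with compound; plate controls were apelin-13 plus DMSO wells for no effect and DMSO wells lacking apelin-13 for full effect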
CXCR6 inh: blocks human CXCR6 beta-arrestin recruitment; inhibition, % at 20 µM; O00574; 0.36% of 360,000 active; CHO-K1 PathHunter CXCR6 beta-arrestin, luminescence; in the data active = inhibition above about 34%, passing the limit was not always enough;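 note: antagonist mode with CXCL16 agonist at 10 nM final; 0% = 10 nM CXCL16 with DMSO and 100% = unstimulated wells without agonist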
NTR1 ag: NTR1 (human) agonism; P30989; NTR1-U2OS beta-arrestin-GFP spot imaging, agonist mode; activation, % at 20 µM; 0.17% of 330,000 active; AID 493036;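 active = activation at or above 40% of the spot to cytoplasm intensity ratio, with at least 20 cells analyzed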;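 note: 0% = DMSO without peptide and 100% = 100 nM NTR1 peptide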
OPRM1 ag: activates human mu opioid receptor in HTR2A counterscreen | shares compounds with m5-HT2A agonist | U2OS OPRM1 beta-arrestin PathHunter, luminescence; DMSO 0%, DAMGO 9.3 µM 100% | activation, % at 9.3 µM | 5.3% of 2,300 active;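 active = mean activation above the mean of DMSO-only wells plus 3 SD, cut at about 0.5% in these data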
HTR2A ag conf: confirmation of mouse HTR2A serotonin receptor agonists | shares compounds with m5-HT2A agonist | CHO-K1 PathHunter beta-arrestin recruitment, luminescence; DMSO 0%, 30 µM serotonin 100% | activation, % at 7.6 µM | 19% of 2,300 active;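 active = mean activation across triplicates above the hit threshold derived in the original primary screen, cut at about 15% in these data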
* marks the source's active call; other numbers are inactive results; · = no result given; ! = not active in a repeat.

SMILES	APJ ag	CCR6 antagonist	m5-HT2A agonist	APJ antagonist	CXCR6 inh	NTR1 ag	OPRM1 ag	HTR2A ag conf
O=C(c1cc(-c2ccncc2)nc2ccc(Cl)cc12)N1CCN(C(=O)C2CCCO2)CC1 (centres undefined)	3	-15	6	-28	5	1	·	·
CCSc1ccc([C@@H]2[C@H]3C(=O)N(C)C(=O)[C@H]3[C@]3(C(=O)OC)CCCCN23)cc1	3	14	17*	4	-4	-2	0	-3
CC1=C(C(=O)N2CCOCC2)CC(CC(=O)NCc2cccc3ccccc23)C(=O)N1CCCN1CCCC1=O (centres undefined)	·	·	2	·	1	·	·	·
CC(CNC(=O)CCC(=O)N1CCOc2ccc(Cl)cc21)c1ccccc1 (centres undefined)	3	4	10	14	3	2	·	·
C[C@]12CCC(=O)C=C1CCC1C2CC[C@@]2(C)C1CCC21OCCO1 (some centres undefined)	-1	11	3	1	2	0	·	·
CC(=O)NNC(=O)c1ccncc1	1	11	0	16	-2	1	·	·
Cn1ncc([N+](=O)[O-])c1C(=O)Nc1ccccc1C#N	·	·	16*	·	-1	·	-1	-4
C/C=C/C(=O)OCC(=O)Nc1nc2ccc(C)cc2s1	-4	15	26*	18	1	-2	-1	-4
Cc1ccc2nc(NC(=O)CN3C(=O)C4CC=CCC4C3=O)sc2c1 (centres undefined)	0	10	4	-3	12	-1	·	·
CC(C)(C)C(=O)Nc1cc2c3c(c1)CCN3C(=O)CC2	1	11	-1	4	-4	0	·	·
COc1ccccc1N1CCN(C(=O)CSc2nc3ccccc3[nH]2)CC1	2	6	15*	-3	-4	-2	0	0
CCNC(=O)CCS(=O)(=O)c1ccc2ccccc2c1	1	-7	16*	14	6	0	0	-3
CC(C)C[C@H](NC(=O)c1[nH]cnc1C(=O)Nc1ccccc1)C(=O)OC(C)(C)C	0	13	16*	14	17	34	0	-6
COC(=O)C(C(=O)OC)c1ncc(C(F)(F)F)cc1Cl	-3	-2	4	7	0	-1	·	·
Cc1cc(C)c(C)c(S(=O)(=O)NCc2ccc(C(=O)N3CCOCC3)cc2)c1C	2	6	1	4	11	1	·	·
CCOC(=O)c1cc(-c2ccccc2)sc1NC(=O)CSc1nnc(N)s1	-2	-12	-2	-18	14	17	·	·
O=C(NC1CCCCC1)C(C1CC1)n1c(=O)c(-c2ccco2)nc2ccccc21 (centres undefined)	·	·	16*	·	·	·	-1	-3
C#CCn1c(=NC(=O)c2ccc(S(=O)(=O)N3CCc4ccccc4C3)cc2)sc2cc(S(N)(=O)=O)ccc21	1	-12	2	-8	7	8	·	·
N#Cc1cc(Sc2ccccn2)c([N+](=O)[O-])cc1C#N	3	2	17*	-28	2	0	0	-3
O=C(O)c1nn(CC(=O)N(C2CCCCC2)C2CCCCC2)c(=O)c2ccccc12	-4	11	33*	14	4	12	0	1
O=C(c1ccc(=O)[nH]c1)N1CCN(S(=O)(=O)c2ccc(Cl)cc2)CC1	2	13	-8	10	-5	1	·	·
COc1ccccc1Nc1nc(N2CCOCC2)nc(N2CCOCC2)n1	-5	5	16*!	12	2	2	0	1
C/C(=N\Nc1cc(-c2ccccc2)nc(-c2ccccc2)n1)c1ccc(O)c(C)c1	1	-13	0	-12	18	34	·	·
CN1CCc2c(sc(NC(=O)Cc3ccccc3)c2C#N)C1	-3	2	18*	15	-2	-4	0	69*
CCOC(=O)N1CCC(NC(=O)c2ccc3c(Cl)c4c(nc3c2)CCCC4)CC1	3	19	18*	15	13	6	-1	-3
SMILES	APJ ag	CCR6 antagonist	m5-HT2A agonist	APJ antagonist	CXCR6 inh	NTR1 ag	OPRM1 ag	HTR2A ag conf
O=C(c1ccc(CS(=O)c2cccc(Cl)c2)o1)N1CCOCC1 (centres undefined)	-4	5	18*	17	-8	2	-1	-2
CC1CN(C(=O)c2ccc(NS(=O)(=O)c3ccc(F)cc3)cc2)CC(C)O1 (centres undefined)	-4	-4	5	6	0	1	·	·
COC(=O)[C@@]1(Sc2ccc(C)cc2)CC(=O)N[C@@H]1c1ccc(C(F)(F)F)cc1	·	·	15*	·	-2	·	0.8*	3
Cc1cc2nc(N3CCN(C(=O)c4ccco4)CC3)sc2cc1C	-5	-1	7	-7	-13	1	·	·
Cc1cccc(NC(=O)c2cc(S(=O)(=O)N3CCc4ccccc43)cn2C)c1	1	9	-3	3	2	1	·	·
CC(C)NC(=O)C1(C)CCN1C(=O)c1ccc(F)c(Cl)c1 (centres undefined)	·	·	15*	·	-1	·	-1	-4
CC(=O)Oc1ccc(N2C(=O)C3C4C=CC(CO)(O4)C3C2=O)cc1 (centres undefined)	4	-4	-8	9	17	1	·	·
COCCC1CCCCN1C(=O)c1cc(COc2ccc(-n3cncn3)cc2)on1 (centres undefined)	3	6	0	9	-23	1	·	·
Cc1ccc(S(=O)Cc2ccc(C(=O)N3CCN(C(=O)c4ccco4)CC3)o2)cc1 (centres undefined)	5	10	-3	1	-6	-2	·	·
Cc1cc(N2CCN(c3nc4ccccc4s3)CC2)n2ncnc2n1	9	-6	22*	-3	-3	5	0	4
CCNc1oc(-c2ccccc2F)nc1S(=O)(=O)c1ccccc1	1	15	0	-17	2	0	·	·
CC(CCc1ccccc1)NC(=O)CN1CCc2ccccc2C1 (centres undefined)	0	12	25*	-20	-2	0	-1	60*
CCOC(=O)c1c(NC(=O)c2ccccc2N(C)S(=O)(=O)c2ccccc2)sc2c1CCCC2	-3	12	0	-4	8	2	·	·
O=C(CCCc1ccccc1)NCCS(=O)(=O)N1CCN(c2ccccc2F)CC1	0	14	0	5	0	3	·	·
CCC(=O)N1CCCC(C)(C(=O)Nc2ccc(C)c(C)c2)C1 (centres undefined)	·	·	17*	·	-1	·	0	-1
Cc1ccc(-n2c(C)nn(CC3CC3)c2=O)cc1	1	7	0	8	6	2	·	·
